Converted amounts (≈) assume the structure as drawn.
How the values were obtained:
HEK293 = test: Inhibition of beta-amyloid peptide production in HEK293 cell line; format: functional, cell-based; settings: Homo sapiens
Interstitial collagenase = biological target: T1, Interstitial collagenase (Homo sapiens, UniProt P03956); test: Inhibition of MMP1
T1 sequence (P03956 whole entry): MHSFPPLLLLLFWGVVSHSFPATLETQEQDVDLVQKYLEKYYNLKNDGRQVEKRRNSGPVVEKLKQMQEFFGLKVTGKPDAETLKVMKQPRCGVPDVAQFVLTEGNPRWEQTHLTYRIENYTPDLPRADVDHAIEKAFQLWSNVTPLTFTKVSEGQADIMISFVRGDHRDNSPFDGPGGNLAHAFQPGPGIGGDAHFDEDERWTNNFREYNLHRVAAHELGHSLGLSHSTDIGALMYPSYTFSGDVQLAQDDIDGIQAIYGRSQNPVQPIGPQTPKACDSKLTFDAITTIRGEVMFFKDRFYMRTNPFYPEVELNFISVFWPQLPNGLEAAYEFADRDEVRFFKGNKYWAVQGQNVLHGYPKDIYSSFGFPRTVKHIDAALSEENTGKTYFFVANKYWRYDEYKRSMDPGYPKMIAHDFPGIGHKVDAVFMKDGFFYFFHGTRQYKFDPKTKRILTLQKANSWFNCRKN

[1] = biological target: 72 kDa type IV collagenase (Homo sapiens, UniProt P08253); test: Inhibition of MMP2
Matrilysin = biological target: T2, Matrilysin (Homo sapiens, UniProt P09237); test: Inhibition of MMP7
T2 sequence (P09237 whole entry): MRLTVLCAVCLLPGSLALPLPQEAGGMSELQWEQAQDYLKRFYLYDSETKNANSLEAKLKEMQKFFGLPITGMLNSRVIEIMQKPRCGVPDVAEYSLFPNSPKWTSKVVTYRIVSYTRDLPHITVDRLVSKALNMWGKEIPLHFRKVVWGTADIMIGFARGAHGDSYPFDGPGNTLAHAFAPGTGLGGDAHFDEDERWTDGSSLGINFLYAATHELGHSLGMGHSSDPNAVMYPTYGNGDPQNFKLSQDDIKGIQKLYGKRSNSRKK

[2] = biological target: Matrix metalloproteinase-9 (Homo sapiens, UniProt P14780); test: Inhibition of MMP9
Stromelysin-2 = Stromelysin-2 (Homo sapiens, UniProt P09238); test: Inhibition of MMP10
Collagenase 3 = Collagenase 3 (Homo sapiens, UniProt P45452); test: Inhibition of MMP13
[3] = biological target: Matrix metalloproteinase-14 (Homo sapiens, UniProt P50281); test: Inhibition of MMP14
[4] = biological target: Disintegrin and metalloproteinase domain-containing protein 17 (Homo sapiens, UniProt P78536)
[5] = Percent of unbound ligand in Beagle dog at 0.5 mg/kg, po; format: ADME, organism-based, Canis lupus familiaris; design: dose 0.5 mg/kg, route oral; settings: in vivo
[6] = Clearance in Beagle dog at 0.5 mg/kg, po; format: ADME, organism-based, Canis lupus familiaris; design: dose 0.5 mg/kg, route oral; settings: in vivo
Outline: (§1)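 Beagle dogs were dosed in cassette format with up to nine other compounds. Doses were kept low to limit interactions: 0.25 mg/kg iv and 0.5 or 1.0 mg/kg po. Pharmacokinetic parameters were derived from these dosings.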

Canis familiaris [7] = test: Volume of distribution in Beagle dog at 0.5 mg/kg, po; format: ADME, organism-based, Canis lupus familiaris; design: dose 0.5 mg/kg, route oral; settings: in vivo; outline: as §1
[8] = Half life in Beagle dog at 0.5 mg/kg, po; format: ADME, organism-based, Canis lupus familiaris; design: dose 0.5 mg/kg, route oral; settings: in vivo; outline: as §1
[9] = Cmax in Beagle dog at 0.5 mg/kg, po; format: ADME, organism-based, Canis lupus familiaris; design: dose 0.5 mg/kg, route oral; settings: in vivo; outline: as §1
[10] = Oral bioavailability in Beagle dog at 0.5 mg/kg, po; format: ADME, organism-based, Canis lupus familiaris; settings: in vivo; outline: as §1
[11] = Inhibition of gamma secretase mediated Notch1 signalling in NIH3T3 cells; format: functional, cell-based; settings: Mus musculus
Outline: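 NIH3T3 cells were grown in DMEM with 10% calf serum, penicillin/streptomycin, 2 mM L-glutamine and 1 mM pyruvate. They were transiently batch-transfected for 24 h with mouse Notch-1 ΔE, vector DNA and a CBF1-luciferase reporter (four tandem CBF1 binding elements). Cells were then replated in defined medium with 0.0125% BSA, treated with serial compound dilutions for 20 h, and read by luciferase luminescence.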

[12] = Solubility at pH 7.4; format: physicochemical; settings: buffer
[13] = Clearance in Beagle dog at 1 mg/kg, po; format: ADME, organism-based, Canis lupus familiaris; design: dose 1 mg/kg, route oral; settings: in vivo; outline: as §1
Canis familiaris [14] = test: Volume of distribution in Beagle dog at 1 mg/kg, po; format: ADME, organism-based, Canis lupus familiaris; design: dose 1 mg/kg, route oral; settings: in vivo; outline: as §1
[15] = Half life in Beagle dog at 1 mg/kg, po; format: ADME, organism-based, Canis lupus familiaris; design: dose 1 mg/kg, route oral; settings: in vivo; outline: as §1
[16] = Cmax in Beagle dog at 1 mg/kg, po; format: ADME, organism-based, Canis lupus familiaris; design: dose 1 mg/kg, route oral; settings: in vivo; outline: as §1
[17] = Oral bioavailability in Beagle dog at 1 mg/kg, po; format: ADME, organism-based, Canis lupus familiaris; settings: in vivo
Outline: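 Beagle dogs given compounds in cassette format with up to nine other compounds. Doses were kept low to limit interactions: 0.25 mg/kg iv, and 0.5 or 1.0 mg/kg po.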

Sequence of Disintegrin and metalloproteinase domain-containing protein 17 (P78536 whole entry, the tested form may be a part): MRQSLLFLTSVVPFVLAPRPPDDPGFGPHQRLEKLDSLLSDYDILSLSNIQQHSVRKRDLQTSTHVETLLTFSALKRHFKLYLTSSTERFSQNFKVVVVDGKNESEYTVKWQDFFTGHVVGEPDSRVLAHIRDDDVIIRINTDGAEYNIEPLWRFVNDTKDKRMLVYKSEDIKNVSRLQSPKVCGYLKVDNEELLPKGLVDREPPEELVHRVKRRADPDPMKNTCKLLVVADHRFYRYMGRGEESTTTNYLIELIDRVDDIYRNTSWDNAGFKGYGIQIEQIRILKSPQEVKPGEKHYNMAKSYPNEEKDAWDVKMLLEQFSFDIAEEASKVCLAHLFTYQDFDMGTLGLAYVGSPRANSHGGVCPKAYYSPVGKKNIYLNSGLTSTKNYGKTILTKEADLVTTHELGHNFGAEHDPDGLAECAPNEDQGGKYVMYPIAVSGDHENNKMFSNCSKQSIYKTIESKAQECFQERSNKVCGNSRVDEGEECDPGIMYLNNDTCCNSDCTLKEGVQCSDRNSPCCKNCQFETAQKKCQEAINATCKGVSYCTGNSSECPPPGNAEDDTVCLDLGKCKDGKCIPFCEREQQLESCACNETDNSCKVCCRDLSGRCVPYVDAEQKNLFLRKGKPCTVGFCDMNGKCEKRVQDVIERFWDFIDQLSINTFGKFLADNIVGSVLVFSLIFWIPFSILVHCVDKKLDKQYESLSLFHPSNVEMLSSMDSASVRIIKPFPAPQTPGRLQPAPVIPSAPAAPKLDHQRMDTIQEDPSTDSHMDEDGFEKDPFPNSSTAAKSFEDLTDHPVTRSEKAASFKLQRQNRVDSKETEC
Sequence of Stromelysin-2 (P09238 whole entry): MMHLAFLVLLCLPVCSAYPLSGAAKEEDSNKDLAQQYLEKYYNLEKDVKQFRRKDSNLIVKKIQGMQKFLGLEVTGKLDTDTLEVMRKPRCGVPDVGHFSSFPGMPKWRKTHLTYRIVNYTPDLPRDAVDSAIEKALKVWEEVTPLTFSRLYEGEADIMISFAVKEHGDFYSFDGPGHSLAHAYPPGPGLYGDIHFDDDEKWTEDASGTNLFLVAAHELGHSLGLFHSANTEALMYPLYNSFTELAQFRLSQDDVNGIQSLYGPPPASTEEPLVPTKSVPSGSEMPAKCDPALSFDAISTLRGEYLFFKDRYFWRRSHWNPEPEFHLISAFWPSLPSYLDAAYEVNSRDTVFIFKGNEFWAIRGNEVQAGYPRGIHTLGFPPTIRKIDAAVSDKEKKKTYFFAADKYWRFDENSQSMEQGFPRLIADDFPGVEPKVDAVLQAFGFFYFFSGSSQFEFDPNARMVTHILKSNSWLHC
Sequence of Matrix metalloproteinase-9 (P14780 whole entry): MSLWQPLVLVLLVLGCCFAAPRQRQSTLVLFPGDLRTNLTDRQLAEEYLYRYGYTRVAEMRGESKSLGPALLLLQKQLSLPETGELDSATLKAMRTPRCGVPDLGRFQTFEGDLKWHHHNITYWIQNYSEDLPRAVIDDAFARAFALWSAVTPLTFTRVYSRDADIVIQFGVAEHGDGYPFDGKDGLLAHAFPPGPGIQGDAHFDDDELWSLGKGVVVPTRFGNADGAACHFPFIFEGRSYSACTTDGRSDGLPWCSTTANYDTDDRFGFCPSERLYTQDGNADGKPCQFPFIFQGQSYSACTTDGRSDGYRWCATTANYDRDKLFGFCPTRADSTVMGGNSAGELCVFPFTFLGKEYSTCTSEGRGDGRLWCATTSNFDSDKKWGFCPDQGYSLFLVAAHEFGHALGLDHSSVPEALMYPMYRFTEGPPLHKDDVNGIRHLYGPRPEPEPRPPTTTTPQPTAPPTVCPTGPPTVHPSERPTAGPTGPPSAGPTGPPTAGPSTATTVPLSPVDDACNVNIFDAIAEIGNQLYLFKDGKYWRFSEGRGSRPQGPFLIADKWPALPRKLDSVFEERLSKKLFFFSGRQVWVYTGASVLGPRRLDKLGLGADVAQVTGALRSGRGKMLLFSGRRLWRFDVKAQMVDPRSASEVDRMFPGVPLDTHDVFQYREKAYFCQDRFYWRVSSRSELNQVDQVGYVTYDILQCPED
Sequence of 72 kDa type IV collagenase (P08253 whole entry): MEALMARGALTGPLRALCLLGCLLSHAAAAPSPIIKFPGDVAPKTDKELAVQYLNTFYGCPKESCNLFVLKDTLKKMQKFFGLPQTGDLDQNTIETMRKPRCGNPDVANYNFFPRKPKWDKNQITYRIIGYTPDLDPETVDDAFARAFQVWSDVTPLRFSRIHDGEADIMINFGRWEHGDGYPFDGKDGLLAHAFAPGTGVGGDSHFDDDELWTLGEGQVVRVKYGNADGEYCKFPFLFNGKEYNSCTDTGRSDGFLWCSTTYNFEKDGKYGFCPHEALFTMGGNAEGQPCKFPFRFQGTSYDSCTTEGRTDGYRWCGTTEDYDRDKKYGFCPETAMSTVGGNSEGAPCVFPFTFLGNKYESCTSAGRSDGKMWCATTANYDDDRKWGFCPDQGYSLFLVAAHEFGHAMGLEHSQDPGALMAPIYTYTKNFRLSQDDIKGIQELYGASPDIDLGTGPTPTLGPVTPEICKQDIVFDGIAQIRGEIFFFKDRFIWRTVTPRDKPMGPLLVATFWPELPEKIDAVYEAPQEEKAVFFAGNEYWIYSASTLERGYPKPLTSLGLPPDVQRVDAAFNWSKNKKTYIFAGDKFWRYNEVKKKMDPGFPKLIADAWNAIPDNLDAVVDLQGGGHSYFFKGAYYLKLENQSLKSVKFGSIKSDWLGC

Row | SMILES | IC50 (HEK293) [nM] | other results
1 | CCC[C@H](C(=O)NO)[C@@H](CC(C)C)C(=O)N[C@H]1CCCCN(Cc2cccc(Oc3ccccc3)c2)C1=O | 500 | Ki (Interstitial collagenase): 21 nM; Ki [1]: 7 nM; Ki (Matrilysin): 660 nM; Ki [2]: 5 nM; Ki (Stromelysin-2): 190 nM; Ki (Collagenase 3): 10 nM; Ki [3]: 1200 nM; Ki [4]: 4 nM
2 | CCC[C@H](C(=O)OC)[C@@H](CC(C)C)C(=O)N[C@H]1CCCCN(Cc2cccc(Oc3ccccc3)c2)C1=O | 6000 | 
3 | CCC[C@H](C(=O)NO)[C@@H](CC(C)C)C(=O)N[C@H]1CCCCN(Cc2cccc(I)c2)C1=O | 3000 | 
4 | CCC[C@H](C(=O)N(C)OC)[C@@H](CC(C)C)C(=O)N[C@H]1CCCCN(Cc2cccc(Oc3ccccc3)c2)C1=O | 5000 | 
5 | CCC[C@H](C(=O)NN)[C@@H](CC(C)C)C(=O)N[C@H]1CCCCN(Cc2cccc(Oc3ccccc3)c2)C1=O | 1600 | 
6 | CCC[C@H](C(N)=O)[C@@H](CC(C)C)C(=O)N[C@H]1CCCCN(Cc2cccc(Nc3ccccc3)c2)C1=O |  | fraction unbound [5]: 0.015; CL/F [6]: 10 mL/min/kg; Vss (Canis familiaris [7]): 0.4 L/kg; half-life [8]: 1 h; Cmax [9]: 17 nM; bioavailability [10]: 3%; IC50 [11]: 64 nM
7 | CCC[C@H](C(N)=O)[C@@H](CC(C)C)C(=O)N[C@H]1CCCCN(Cc2cncc(-c3ccccn3)c2)C1=O | 8800 | 
8 | CCC[C@@H](CC(=O)NNC(=O)[C@@H](CCC)[C@@H](CC(C)C)C(=O)N[C@H]1CCCCN(Cc2cccc(Oc3ccccc3)c2)C1=O)C(=O)NO | > 10000 | 
9 | CCC[C@H](C(=O)NNC(=O)[C@@H](CCC)[C@@H](CC(C)C)C(=O)N[C@H]1CCCCN(Cc2cccc(Oc3ccccc3)c2)C1=O)[C@@H](CC(C)C)C(N)=O | 226 | 
10 | CCC[C@H](C(=O)NOC)[C@@H](CC(C)C)C(=O)N[C@H]1CCCCN(Cc2cccc(Oc3ccccc3)c2)C1=O | 5000 | 
11 | CCC[C@H](C(=O)NC)[C@@H](CC(C)C)C(=O)N[C@H]1CCCCN(Cc2cccc(Oc3ccccc3)c2)C1=O | 5000 | 
12 | CCC[C@H](C(=O)NNC(=O)[C@@H](CC(N)=O)CC(C)C)[C@@H](CC(C)C)C(=O)N[C@H]1CCCCN(Cc2cccc(Oc3ccccc3)c2)C1=O | > 10000 | 
13 | CCC[C@H](C(=O)NNC(=O)[C@H](CC(C)C)[C@@H]1CCNC1=O)[C@@H](CC(C)C)C(=O)N[C@H]1CCCCN(Cc2cccc(Oc3ccccc3)c2)C1=O | > 10000 | 
14 | CCC[C@H](C(=O)O)[C@@H](CC(C)C)C(=O)N[C@H]1CCCCN(Cc2cccc(Oc3ccccc3)c2)C1=O | > 3000 | 
15 | CCC[C@H](C(N)=O)[C@@H](CC(C)C)C(=O)N[C@H]1CCCCN(Cc2cncc(-c3ccc(F)c(Cl)c3)c2)C1=O | 4 | 
16 | CCC[C@H](C(N)=O)[C@@H](CC(C)C)C(=O)N[C@H]1CCCCN(Cc2cncc(-c3ccc(OC)cc3)c2)C1=O | 32 | 
17 | CCC[C@H](C(N)=O)[C@@H](CC(C)C)C(=O)N[C@H]1CCCCN(Cc2cncc(-c3ccc(C(F)(F)F)cc3)c2)C1=O | 17 | 
18 | CCC[C@H](C(N)=O)[C@@H](CC(C)C)C(=O)N[C@H]1CCCCN(Cc2cncc(-c3cccnc3)c2)C1=O | 2200 | 
19 | CCC[C@H](C(N)=O)[C@@H](CC(C)C)C(=O)N[C@H]1CCCCN(Cc2cccc(Oc3ccccc3)c2)C1=O | 50 | fraction unbound [5]: 0.004; CL/F [6]: 31.7 mL/min/kg; Vss (Canis familiaris [7]): 1.3 L/kg; half-life [8]: 0.5 h; Cmax [9]: 25 nM; bioavailability [10]: 8%; IC50 [11]: 82 nM; solubility [12]: 1 µg/mL (≈ 1.97 µM)
20 | CCCC(C(N)=O)C(CC(C)C)C(=O)N[C@H]1CCCCN(Cc2cccc(-c3ccc(Cl)cc3Cl)c2)C1=O (single isomer, unassigned) | 14 | 
21 | CCCC(C(=O)NO)C(CC(C)C)C(=O)N[C@H]1CCCCN(Cc2cccc(-c3ccccc3OC)c2)C1=O (single isomer, unassigned) | 300 | 

Row | SMILES | IC50 (HEK293) [nM] | other results
22 | CCCC(C(N)=O)C(CC(C)C)C(=O)N[C@H]1CCCCN(Cc2cccc(-c3ccc(F)c(Cl)c3)c2)C1=O (single isomer, unassigned) | 17 | CL/F [13]: 6.67 mL/min/kg; Vss (Canis familiaris [14]): 0.8 L/kg; half-life [15]: 1.3 h; Cmax [16]: 116 nM; bioavailability [17]: 25%; IC50 [11]: 18 nM; solubility [12]: 0.1 µg/mL (≈ 0.184 µM)
23 | CCCC(C(N)=O)C(CC(C)C)C(=O)N[C@H]1CCCCN(Cc2cccc(-c3ccccc3OC)c2)C1=O (single isomer, unassigned) | 30 | 
24 | CCCC(C(=O)NO)C(CC(C)C)C(=O)N[C@H]1CCCCN(Cc2cccc(-c3cccc(OC)c3)c2)C1=O (single isomer, unassigned) | 600 | 
25 | CCCC(C(=O)NO)C(CC(C)C)C(=O)N[C@H]1CCCCN(Cc2cccc(-c3ccc(C(F)(F)F)cc3)c2)C1=O (single isomer, unassigned) | 230 | 
26 | CCCC(C(=O)NO)C(CC(C)C)C(=O)N[C@H]1CCCCN(Cc2cccc(-c3cccc(F)c3)c2)C1=O (single isomer, unassigned) | 180 | 
27 | CCCC(C(N)=O)C(CC(C)C)C(=O)N[C@H]1CCCCN(Cc2cccc(-c3cccc(OC)c3)c2)C1=O (single isomer, unassigned) | 150 | 
28 | CCCC(C(N)=O)C(CC(C)C)C(=O)N[C@H]1CCCCN(Cc2cccc(-c3ccc(OC)cc3)c2)C1=O (single isomer, unassigned) | 8 | 
29 | CCCC(C(N)=O)C(CC(C)C)C(=O)N[C@H]1CCCCN(Cc2cccc(-c3ccc(F)cc3)c2)C1=O (single isomer, unassigned) | 191 | 
30 | CCCC(C(N)=O)C(CC(C)C)C(=O)N[C@H]1CCCCN(Cc2ccc(-c3ccc(C(F)(F)F)cc3)cc2)C1=O (single isomer, unassigned) | 90 | 
31 | CCCC(C(=O)NO)C(CC(C)C)C(=O)N[C@H]1CCCCN(Cc2cccc(-c3ccc(F)c(Cl)c3)c2)C1=O (single isomer, unassigned) | 100 | 
32 | CCCC(C(=O)NO)C(CC(C)C)C(=O)N[C@H]1CCCCN(Cc2cccc(-c3ccc(F)cc3)c2)C1=O (single isomer, unassigned) | 470 | 
33 | CCCC(C(=O)NO)C(CC(C)C)C(=O)N[C@H]1CCCCN(Cc2cccc(-c3cccc(NC(C)=O)c3)c2)C1=O (single isomer, unassigned) | > 10000 | 
34 | CCCC(C(=O)NO)C(CC(C)C)C(=O)N[C@H]1CCCCN(Cc2cccc(-c3cccc(C)c3)c2)C1=O (single isomer, unassigned) | 510 | 
35 | CCCC(C(N)=O)C(CC(C)C)C(=O)N[C@H]1CCCCN(Cc2cccc(-c3cccc(F)c3)c2)C1=O (single isomer, unassigned) | 300 | 
36 | CCCC(C(=O)NO)C(CC(C)C)C(=O)N[C@H]1CCCCN(Cc2cccc(-c3ccccc3-c3cccc4ccccc34)c2)C1=O (single isomer, unassigned) | 250 | 
37 | CCCC(C(N)=O)C(CC(C)C)C(=O)N[C@H]1CCCCN(Cc2cccc(-c3ccc(C)cc3)c2)C1=O (single isomer, unassigned) | 40 | 
38 | CCCC(C(=O)NO)C(CC(C)C)C(=O)N[C@H]1CCCCN(Cc2cccc(-c3ccc(Cl)cc3Cl)c2)C1=O (single isomer, unassigned) | 350 | 
39 | CCCC(C(=O)NO)C(CC(C)C)C(=O)N[C@H]1CCCCN(Cc2cccc(-c3ccc(C)cc3)c2)C1=O (single isomer, unassigned) | 260 | 
40 | CCCC(C(=O)NO)C(CC(C)C)C(=O)N[C@H]1CCCCN(Cc2cccc(-c3ccc(OC)cc3)c2)C1=O (single isomer, unassigned) | 470 | 
41 | CCCC(C(N)=O)C(CC(C)C)C(=O)N[C@H]1CCCCN(Cc2cccc(-c3ccc(C(F)(F)F)cc3)c2)C1=O (single isomer, unassigned) | 10 | 

Reference: ChEMBL document CHEMBL1147000, “Synthesis and evaluation of succinoyl-caprolactam gamma-secretase inhibitors” (Bioorg Med Chem Lett, 2006)
